Assay results as given in ChEMBL document CHEMBL1821594, “Synthesis and anticancer evaluation of novel 2-cyclopropylimidazo[2,1-b][1,3,4]-thiadiazole derivatives” (2011).

Assays:
Format in all cases: functional
SNB-75 = experiment: Antitumor activity against human SNB75 cells after 48 hrs by SRB assay; details: SNB-75, 48 h
Procedure, shortened: (§1)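 Cells grown in RPMI 1640 with 5% FBS and 2 mM L-glutamine and seeded at 5000–40,000 cells/well according to doubling time. They were preincubated 24 h at 37 °C, 5% CO2, then exposed to DMSO-solubilized compound for 48 h. Adherent cells were fixed with cold TCA (10% final), suspension cells with 16% final. Stained with 0.4% SRB; absorbance at 515 nm. Percent growth calculated against time-zero and control plates.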

EKVX = experiment: Antitumor activity against human EKVX cells after 48 hrs by SRB assay; procedure, shortened: as §1
SR = experiment: Antitumor activity against human SR cells after 48 hrs by SRB assay
Procedure, shortened: (§2)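 NCI-60 protocol. Cells were grown in RPMI 1640 with 5% FBS and 2 mM L-glutamine, plated at 5000–40,000 cells/well, and preincubated 24 h at 37 °C, 5% CO2. Time-zero plates were TCA-fixed. Compounds were in DMSO and incubated 48 h. Fixation used cold TCA (final 16% for suspension SR; final 10% for adherent lines 2-7). Plates were stained with 0.4% SRB in 1% acetic acid, solubilized in 10 mM Tris base, and read at 515 nm. Percent growth was calculated from Tz, C and Ti.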

HCT-15 = experiment: Antitumor activity against human HCT15 cells after 48 hrs by SRB assay; details: HCT-15, 48 h; procedure, shortened: as §1
SK-MEL-5 = experiment: Antitumor activity against human SK-MEL-5 cells after 48 hrs by SRB assay; details: SK-MEL-5, 48 h; procedure, shortened: as §1
CAKI-1 = experiment: Antitumor activity against human Caki1 cells after 48 hrs by SRB assay; details: CAKI-1, 48 h; procedure, shortened: as §1
OVCAR-5 = experiment: Antitumor activity against human OVCAR5 cells after 48 hrs by SRB assay; details: OVCAR-5, 48 h; procedure, shortened: as §1
HCT-116 = experiment: Antitumor activity against human HCT116 cells after 48 hrs by SRB assay; details: HCT-116, 48 h; procedure, shortened: as §1
SN12C = experiment: Antitumor activity against human SN12C cells after 48 hrs by SRB assay; procedure, shortened: as §1
MCF7 = experiment: Antitumor activity against human MCF7 cells after 48 hrs by SRB assay; details: MCF7, 48 h; procedure, shortened: as §1
U-251 = experiment: Antitumor activity against human U251 cells after 48 hrs by SRB assay; details: U-251, 48 h; procedure, shortened: as §2
HT-29 = experiment: Antitumor activity against human HT-29 cells after 48 hrs by SRB assay; details: HT-29, 48 h; procedure, shortened: as §1
ACHN = experiment: Antitumor activity against human ACHN cells after 48 hrs by SRB assay; procedure, shortened: as §1
SK-OV-3 = experiment: Antitumor activity against human SKOV3 cells after 48 hrs by SRB assay; details: SK-OV-3, 48 h; procedure, shortened: as §1
SK-MEL-2 = experiment: Antitumor activity against human SK-MEL-2 cells after 48 hrs by SRB assay; details: SK-MEL-2, 48 h; procedure, shortened: as §1
IGROV-1 = experiment: Antitumor activity against human IGROV1 cells after 48 hrs by SRB assay; details: IGROV-1, 48 h; procedure, shortened: as §1
BT-549 = experiment: Antitumor activity against human BT549 cells after 48 hrs by SRB assay; details: BT-549, 48 h; procedure, shortened: as §1
SW-620 = experiment: Antitumor activity against human SW620 cells after 48 hrs by SRB assay; details: SW-620, 48 h; procedure, shortened: as §2
PC-3 = experiment: Antitumor activity against human PC3 cells after 48 hrs by SRB assay; details: PC-3, 48 h; procedure, shortened: as §1
OVCAR-4 = experiment: Antitumor activity against human OVCAR4 cells after 48 hrs by SRB assay; details: OVCAR-4, 48 h; procedure, shortened: as §1
NCI/ADR-RES = experiment: Antitumor activity against human NCI/ADR-RES cells after 48 hrs by SRB assay; procedure, shortened: as §1
HL-60(TB) = experiment: Antitumor activity against human HL-60(TB) cells after 48 hrs by SRB assay; details: HL-60, 48 h
Procedure, shortened: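 NCI-60 protocol: cells in RPMI 1640 with 5% FBS and 2 mM glutamine, preincubated 24 h at 37 °C with 5% CO2. Compounds from DMSO stock, tested at 10^-5 M single dose or five 10-fold doses, for 48 h. Suspension cells fixed in settled form (16% TCA final), then SRB stained and read at 515 nm. % growth is calculated against time-zero and control plates; GI50, TGI and LC50 are derived.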

SK-MEL-28 = experiment: Antitumor activity against human SK-MEL-28 cells after 48 hrs by SRB assay; details: SK-MEL-28, 48 h; procedure, shortened: as §1
UO-31 = experiment: Antitumor activity against human UO31 cells after 48 hrs by SRB assay; details: UO-31, 48 h; procedure, shortened: as §2
NCI-H226 = experiment: Antitumor activity against human NCI-H226 cells after 48 hrs by SRB assay; details: NCI-H226, 48 h; procedure, shortened: as §1
UACC-257 = experiment: Antitumor activity against human UACC257 cells after 48 hrs by SRB assay; details: UACC-257, 48 h; procedure, shortened: as §2
MDA-MB-468 = experiment: Antitumor activity against human MDA-MB-468 cells after 48 hrs by SRB assay; details: MDA-MB-468, 48 h; procedure, shortened: as §1
[1] = read-out: LC50 (the source's name)

Clc1ccc(-c2nc3sc(C4CC4)nn3c2Br)cc1
GI50 (SNB-75): 12.2 µM | TGI (SNB-75): 51.9 µM | CC50 (SNB-75; [1]): > 100 µM | GI50 (EKVX): 5.22 µM | TGI (EKVX): > 100 µM | CC50 (EKVX; [1]): > 100 µM | GI50 (SR): 2.9 µM | TGI (SR): > 100 µM | CC50 (SR; [1]): > 100 µM | GI50 (HCT-15): 2.02 µM | TGI (HCT-15): > 100 µM | CC50 (HCT-15; [1]): > 100 µM | GI50 (SK-MEL-5): 2.17 µM | TGI (SK-MEL-5): > 100 µM | CC50 (SK-MEL-5; [1]): > 100 µM | GI50 (CAKI-1): 9.69 µM | TGI (CAKI-1): > 100 µM | CC50 (CAKI-1; [1]): > 100 µM | GI50 (OVCAR-5): 31.9 µM | TGI (OVCAR-5): > 100 µM | CC50 (OVCAR-5; [1]): > 100 µM | GI50 (HCT-116): 2.96 µM | TGI (HCT-116): > 100 µM | CC50 (HCT-116; [1]): > 100 µM | GI50 (SN12C): 14.3 µM | TGI (SN12C): > 100 µM | CC50 (SN12C; [1]): > 100 µM | GI50 (MCF7): 8.18 µM | TGI (MCF7): > 100 µM | CC50 (MCF7; [1]): > 100 µM | GI50 (U-251): 4.29 µM | TGI (U-251): > 100 µM | CC50 (U-251; [1]): > 100 µM | GI50 (HT-29): 6.12 µM | TGI (HT-29): > 100 µM | CC50 (HT-29; [1]): > 100 µM | GI50 (ACHN): 7.07 µM | TGI (ACHN): > 100 µM | CC50 (ACHN; [1]): > 100 µM | GI50 (SK-OV-3): 35 µM | TGI (SK-OV-3): > 100 µM | CC50 (SK-OV-3; [1]): > 100 µM | GI50 (SK-MEL-2): 11 µM | TGI (SK-MEL-2): 59.3 µM | CC50 (SK-MEL-2; [1]): > 100 µM | GI50 (IGROV-1): 17.3 µM | TGI (IGROV-1): > 100 µM | CC50 (IGROV-1; [1]): > 100 µM | GI50 (BT-549): 4.07 µM | TGI (BT-549): > 100 µM | CC50 (BT-549; [1]): > 100 µM | GI50 (SW-620): 6.88 µM | TGI (SW-620): > 100 µM | CC50 (SW-620; [1]): > 100 µM | GI50 (PC-3): 2.22 µM | TGI (PC-3): > 100 µM | CC50 (PC-3; [1]): > 100 µM | GI50 (OVCAR-4): 12.7 µM | TGI (OVCAR-4): 82.1 µM | CC50 (OVCAR-4; [1]): > 100 µM | GI50 (NCI/ADR-RES): 4.18 µM | TGI (NCI/ADR-RES): > 100 µM | CC50 (NCI/ADR-RES; [1]): > 100 µM | GI50 (HL-60(TB)): 3.34 µM | TGI (HL-60(TB)): > 100 µM | CC50 (HL-60(TB); [1]): > 100 µM | GI50 (SK-MEL-28): 35.6 µM | TGI (SK-MEL-28): > 100 µM | CC50 (SK-MEL-28; [1]): > 100 µM | GI50 (UO-31): 16.4 µM | TGI (UO-31): > 100 µM | CC50 (UO-31; [1]): > 100 µM | GI50 (NCI-H226): 4.99 µM | TGI (NCI-H226): > 100 µM | CC50 (NCI-H226; [1]): > 100 µM | GI50 (UACC-257): 4.14 µM | TGI (UACC-257): > 100 µM | CC50 (UACC-257; [1]): > 100 µM | GI50 (MDA-MB-468): 2.95 µM | TGI (MDA-MB-468): > 100 µM | CC50 (MDA-MB-468; [1]): > 100 µM
